Compound activity as filed in PubChem BioAssay.
TRPC6 activator = activates the mouse TRPC6 cation channel; Q61143; HEK293-TRPC6 membrane potential dye fluorescence; stronger effect = higher value; B-score at 10 µM; 310,000 compounds, 0.13% hits; AID 2550;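 active = B-score of the integrated fluorescence ratio above library mean plus 3 SD, and starting fluorescence ratio within library mean plus 5 SD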;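 also: higher score means more depolarization so channel activation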
TRPC6 inh = mouse TRPC6 channel inhibition. Q61143. HEK293-TRPC6, membrane potential dye, ACh-evoked depolarization; stronger effect = lower value. B-score at 10 µM. 310,000 compounds, 1.1% hits;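 active = B-score under library mean minus 3 SD, initial fluorescence not abnormally high, positive integrated signal ratio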;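 also: B-score derived from integrated fluorescence ratio over the kinetic read; more negative B-score means stronger inhibition of depolarization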
TRPC4 block = inhibitors of mouse TRPC4 channel; Q9QUQ5; HEK293 TRPC4beta/mu-opioid, DAMGO-evoked Fluo4 calcium flux; stronger effect = lower value; B-score at 10 µM; 300,000 compounds, 0.39% hits; AID 2247;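 active = B-score over 3 SD under the library average, no early fluorescence shift, positive overall ratio signal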
Target sequence (Q9QUQ5 whole entry, looked up): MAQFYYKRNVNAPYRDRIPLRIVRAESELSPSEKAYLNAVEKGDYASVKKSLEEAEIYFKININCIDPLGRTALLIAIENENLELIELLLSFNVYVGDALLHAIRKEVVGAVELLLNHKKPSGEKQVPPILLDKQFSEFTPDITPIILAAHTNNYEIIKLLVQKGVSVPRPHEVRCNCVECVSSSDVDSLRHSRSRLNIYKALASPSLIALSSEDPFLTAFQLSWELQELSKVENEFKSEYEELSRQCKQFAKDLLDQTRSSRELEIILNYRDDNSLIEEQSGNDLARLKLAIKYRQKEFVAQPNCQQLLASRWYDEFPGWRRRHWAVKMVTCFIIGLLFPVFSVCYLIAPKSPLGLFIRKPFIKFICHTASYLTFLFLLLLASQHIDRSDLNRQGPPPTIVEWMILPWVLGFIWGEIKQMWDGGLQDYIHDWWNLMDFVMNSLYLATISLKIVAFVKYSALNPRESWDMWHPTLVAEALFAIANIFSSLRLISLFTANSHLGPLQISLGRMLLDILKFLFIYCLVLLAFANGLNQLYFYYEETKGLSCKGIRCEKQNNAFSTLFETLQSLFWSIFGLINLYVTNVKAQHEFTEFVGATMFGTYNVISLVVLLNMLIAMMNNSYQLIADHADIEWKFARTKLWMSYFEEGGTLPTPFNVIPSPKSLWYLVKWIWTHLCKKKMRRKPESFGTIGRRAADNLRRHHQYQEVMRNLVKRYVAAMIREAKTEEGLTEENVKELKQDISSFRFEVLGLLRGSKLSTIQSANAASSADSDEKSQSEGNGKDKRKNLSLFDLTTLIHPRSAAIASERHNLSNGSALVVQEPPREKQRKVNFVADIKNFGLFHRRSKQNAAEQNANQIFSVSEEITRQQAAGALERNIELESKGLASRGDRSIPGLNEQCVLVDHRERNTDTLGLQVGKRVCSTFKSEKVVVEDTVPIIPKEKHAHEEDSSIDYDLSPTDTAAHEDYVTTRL
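Material: HEK293 cells with stable TRPC4beta plus mu-opioid receptor expression; probe or stimulus: DAMGO in two steps, submaximal then maximal; technique: Fluo4 calcium fluorescence by kinetic imaging, 5 s 1 Hz baseline; measure: integrated fluorescence ratio relative to baseline, converted to per-well B score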
TRPC4 PAM = allosteric potentiators of mouse TRPC4 channel. Q9QUQ5. HEK293 TRPC4beta/mu-opioid, DAMGO EC20, Fluo-4 Ca2+ flux; stronger effect = higher value. B-score at 10 µM. 310,000 compounds, 0.42% hits;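 active = B-score of calcium response area above 5 SD of library B-scores, with initial fluorescence ratio within 5 SD of library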
TRPC4 act = TRPC4 (mouse) channel activation. B-score at 10 µM. HEK293 TRPC4beta/mu-opioid, Fluo4 calcium fluorescence; stronger effect = higher value. 310,000 compounds, 0.49% hits. Q9QUQ5;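 active = B-score above 5 SD of library B-scores, and initial fluorescence ratio not above library mean plus 5 SD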;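 also: positive B-score marks a calcium rise read as TRPC4 activation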
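System: HEK293 cells stably co-expressing mouse TRPC4beta and mu-opioid receptor; Schedule: Fluo4 dye loading 45 min at room temperature, 110 s recording; Detection: Fluo4 fluorescence, kinetic; Evaluation: B-scored integrated calcium fluorescence ratio; Controls: buffer (low) and maximal DAMGO (high).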
Of the large screens only hits and unclear results are named; the others gave an inactive call. Sampled rows, rich in hits. Any-hit rate of the full collection: about 2.3%.

Cc1ccc(-c2n[nH]c(=O)c3ccccc23)cc1S(=O)(=O)Nc1ccccc1	TRPC4 PAM 12
Cc1ccccc1C(=O)NNC(=S)NC(=O)c1ccccc1	TRPC4 act 205
O=C(N/C(=C\c1ccccc1)C(=O)N1CCOCC1)c1cccc(Br)c1	none
CC(=O)c1c(C)nn(CC(=O)NC2CCCN(Cc3ccc(CC(C)C)cc3)C2)c1C (stereo not given)	TRPC4 act 111
COCCNC(=O)c1ccc2c(c1)C(=O)c1ccccc1-2	none
CCc1ccc(OC(C)C(=O)Nc2ccc(S(=O)(=O)Nc3nccs3)cc2)cc1 (stereo not given)	TRPC4 PAM 12
CN(C)CCOC(=O)c1sc2ccccc2c1Cl	TRPC4 act 92
CCn1c2ccccc2c2cc(/C=N/NC(=O)c3cc(O)cc(O)c3)ccc21	TRPC4 block -6
O=C(NC1CCCCC1)c1ccc(-c2cccc([N+](=O)[O-])c2)o1	none
COc1ccc2c(=O)cc(-c3ccccc3F)oc2c1	none
CCOC(=O)C1(Cc2ccc(Cl)cc2)CCN(Cc2cn(CC)nc2C)CC1	TRPC4 block -6, TRPC4 act 68
CN1CCN(NC(=O)c2ccc(Br)s2)CC1	none
Cc1ccc2oc(C(=O)NCC(c3ccco3)N(C)C)c(C)c2c1 (stereo not given)	TRPC4 block -6
Nc1c2c(nc3ccccc13)CCCC2	TRPC6 inh -5.35
CCCC(=O)Nc1ccc2c(c1)nc(CCN1CCCCC1)n2C	none
CCCN(CCC)CCCNC(=O)C1CCN(S(=O)(=O)c2cccc3nsnc23)CC1	TRPC4 act 134
O=C(NCCCN1CCN(c2ccccc2)CC1)Nc1ccccc1C(F)(F)F	TRPC4 block -6
CCOc1ccc(CN2CCN(c3cc(C)nc4c5c(C)cc(C)nc5nn34)CC2)cc1	TRPC4 act 50
Cc1ccc(/C=C/C(=O)c2ccc(O)cc2)cc1	TRPC4 block -6
CN(C(=O)COC(=O)c1ccc2c(=O)n3c(nc2c1)CCC3)C1CCS(=O)(=O)C1 (stereo not given)	none
COc1ccc(N(C)S(=O)(=O)c2cccc(C(=O)NCC(c3cccs3)N(C)C)c2)cc1 (stereo not given)	TRPC4 block -6
COc1ccc(NC(=O)Nc2ccc(C(C)C)cc2)cc1	TRPC4 block -6
COC(=O)c1ccccc1NC(=O)CN1CCN(C23CC4CC(CC(C4)C2)C3)CC1	TRPC6 activator 20
COc1ccc(C2C(O)C(c3c[nH]c4ccccc34)=NN2C(=O)CCl)cc1 (stereo not given)	TRPC4 PAM 21
CCOC(=O)c1cc(S(=O)(=O)N2CCCC2)cn1C	none
COc1cccc(-c2nn(C)c3sc(C(=O)NCCCN(C)Cc4ccccc4)cc23)c1	TRPC4 act 57
Cc1cc(NC(=O)c2cnn3cccnc23)nn1CC(=O)Nc1cccnc1	TRPC4 PAM 150, TRPC4 act 51
O=C1CN=C(Nc2cccc(C(F)(F)F)c2)N1C1CCCC1	TRPC4 block -6
Oc1cccc(/C=N/N(Cc2ccccc2)c2ccccc2)c1	none
COc1ccccc1CNC(=O)CCNS(=O)(=O)c1ccc2[nH]c(=O)oc2c1	none
Cc1cccc(N/C(N)=N/c2nc(C)cc(C)n2)c1	none
Cc1ccc(CNc2ccc3c(c2)ncn3C(C)C)cc1	TRPC4 act 45
C/C(=N\N1CCN(C)CC1)c1ccc(Cl)c(Cl)c1	TRPC4 PAM 15
CCN1CCN(C2=C(NS(=O)(=O)c3ccc(NC(C)=O)cc3)C(=O)c3ccccc3C2=O)CC1	none
C=CCc1cccc(CNn2cnnc2)c1O	none
c1ccc2c(-c3[nH]ncc3CNCCCn3ncc4ccccc43)cccc2c1	TRPC4 act 64
CN(C)CC/C=C1\c2ccccc2COc2ccccc21	none
O=C(Nc1ccccc1)NC1CCN(Cc2c(F)cccc2Cl)CC1	none
CN(C)C(CNC(=O)CCc1c[nH]c2ccccc12)c1ccccc1 (stereo not given)	TRPC4 act 138
N#Cc1ccc(Cl)cc1NC(=O)COC(=O)[C@H](CCC(N)=O)NC(=O)c1ccc(F)cc1	none
CCOCCCn1c(=NC(=O)c2cccs2)c(C#N)cc2c(=O)n3cccc(C)c3nc21	none
CCOC(=O)C1=NNC(C(=O)c2ccc(Cl)cc2)C1c1ccccc1 (stereo not given)	none
COc1ccc(C(=O)Nc2ccc(/C(C)=N/NC(=O)c3ccccc3O)cc2)cc1OC	none
O=C(COC(=O)c1ccccc1C(=O)c1ccccc1)NCCc1ccccc1	none
CCc1sc(C(=O)NCCCn2ccnc2)cc1Br	none
Cc1cc(C)c2cc3c(N)c(C(=O)N4CCOCC4)sc3nc2c1	none
OC(CNCC1CCCO1)Cn1c2ccc(Cl)cc2c2cc(Cl)ccc21 (stereo not given)	none
COc1ccc(Cl)cc1C(=O)NCC(=O)OCc1ccccc1	none
Cc1ccc(C(C2=C(O)CC(C)(C)CC2=O)C2C(=O)CC(C)(C)CC2=O)s1 (stereo not given)	none
CCCn1c(=N)c(C(=O)NCc2ccc3c(c2)OCO3)cc2c(=O)n3cccc(C)c3nc21	none
Cc1cc(-c2nc(-c3ccncc3)no2)ccc1[N+](=O)[O-]	none
CCn1cc(CN2CCC(n3nccc3NC(=O)CCOc3ccccc3)CC2)cn1	TRPC4 act 72
CN(C)CCC1Sc2ccccc2Oc2ccccc21 (stereo not given)	TRPC4 block -6
Cc1nn(C)cc1/C=N/NC(=O)C(C)(C)Oc1ccc(Cl)cc1	TRPC4 PAM 11
O=C(Cc1cccs1)NNC(=S)NC(=O)c1ccc(F)c(F)c1	TRPC4 act 60
CCOC(=O)C1(Cc2cccc(OC)c2)CCN(Cc2ccc(OC)c(O)c2)CC1	TRPC4 block -8
Cc1cccn2c(CNCCc3ccccn3)c(C(=O)N3CCOCC3)nc12	TRPC4 act 171
COc1cccc(C(=O)NC2CCCN(C3Cc4ccccc4C3)C2)c1OC (stereo not given)	TRPC4 act 90
O=C(CSc1nc2nn(-c3ccccc3)c(=O)c-2c2n1CCCCC2)NCCc1ccccc1	none
CCC(=O)N1CCc2cc(S(=O)(=O)NCCCN(CC)Cc3ccccc3)ccc21	TRPC4 act 50
C/C(=N\Nc1nc(C)cc(C)n1)c1ccc(N2CCOCC2)cc1	none
CCN1CCN(c2ccc(S(=O)(=O)N3CCCCC3)cc2NC(=O)c2cc3ccccc3o2)CC1	TRPC4 PAM 18
CCCCN=C(Nc1ccc(Cl)cc1)c1cccnc1	TRPC4 block -6
CCN(CC(=O)Nc1c(F)cccc1F)C(=O)c1ccc(C#N)cc1	none
Cc1cccc(Cn2c(C(C)(C)C)cc3cccnc32)c1	TRPC4 block -6
CCN1CCCC1CNC(=O)c1cc2c(-c3cccc(OC)c3)nn(C)c2s1 (stereo not given)	none
